According to ChEMBL document CHEMBL1165950, “Design and synthesis of new potent anticancer pyrazoles with high FLT3 kinase inhibitory selectivity” (Bioorg Med Chem, 2010):

Legend:
Type in all cases: functional
[1] = test system: MDA-MB-435; experiment: Cytotoxicity against human MDA-MB-435 cells assessed as cell growth at 100 nM after 48 hrs by sulforhodamine B assay; settings: MDA-MB-435, 48 h, read-out: Activity
[2] = test system: OVCAR-3; experiment: Cytotoxicity against human OVCAR-3 cells assessed as cell growth at 100 nM after 48 hrs by sulforhodamine B assay; settings: OVCAR-3, 48 h, read-out: Activity
[3] = test system: BT-549; experiment: Cytotoxicity against human BT549 cells assessed as cell growth at 0.001 uM after 48 hrs by sulforhodamine B assay; settings: BT-549, 48 h, read-out: Activity
In short: (§1)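 NCI-60 five-dose screen. Cells were grown in RPMI 1640 with 5% FBS and 2 mM L-glutamine, plated at 5000–40,000 cells/well and preincubated for 24 h. Time-zero plates were TCA-fixed. DMSO-solubilized drug was added at five concentrations (10-fold or ½-log serial dilutions) for 48 h at 37 °C, 5% CO2. Cells were TCA-fixed, stained with 0.4% SRB and read at 515 nm. Percent growth used time-zero, control and test absorbances.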

[4] = test system: MDA-MB-468; experiment: Cytotoxicity against human MDA-MB-468 cells assessed as cell growth at 0.001 uM after 48 hrs by sulforhodamine B assay; settings: MDA-MB-468, 48 h, read-out: Activity
[5] = test system: CAKI-1; experiment: Cytotoxicity against human Caki1 cells assessed as cell growth at 100 nM after 48 hrs by sulforhodamine B assay; settings: CAKI-1, 48 h, read-out: Activity
[6] = test system: LOX IMVI; experiment: Cytotoxicity against human LOXIMVI cells assessed as cell growth at 10 uM; settings: read-out: Activity
In short: (§2)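 NCI-60 screen: cells grown in RPMI 1640 with 5% FBS and 2 mM L-glutamine, plated at 5000–40,000 cells/well according to doubling time, and preincubated 24 h at 37 °C, 5% CO2. The single 10 µM dose (DMSO stock) was added, then incubated 48 h. Cells were TCA-fixed and stained with 0.4% SRB, read at 515 nm, and growth % calculated against time-zero and control plates.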

[7] = test system: OVCAR-4; experiment: Cytotoxicity against human OVCAR4 cells assessed as cell growth at 10 uM; settings: read-out: Activity; in short: as §2
[8] = test system: RXF 393; experiment: Cytotoxicity against human RXF393 cells assessed as cell growth at 10 uM; settings: read-out: Activity; in short: as §2
[9] = test system: HCT-116; experiment: Cytotoxicity against human HCT116 cells assessed as cell growth at 1 uM after 48 hrs by sulforhodamine B assay; settings: HCT-116, 48 h, read-out: Activity
[10] = test system: HT-29; experiment: Cytotoxicity against human HT-29 cells assessed as cell growth at 1 uM after 48 hrs by sulforhodamine B assay; settings: HT-29, 48 h, read-out: Activity
[11] = test system: SF-539; experiment: Cytotoxicity against human SF539 cells assessed as cell growth at 1 uM after 48 hrs by sulforhodamine B assay; settings: SF-539, 48 h, read-out: Activity
[12] = test system: U-251; experiment: Cytotoxicity against human U251 cells assessed as cell growth at 1 uM after 48 hrs by sulforhodamine B assay; settings: U-251, 48 h, read-out: Activity
[13] = test system: SK-MEL-2; experiment: Cytotoxicity against human SK-MEL-2 cells assessed as cell growth at 1 uM after 48 hrs by sulforhodamine B assay; settings: SK-MEL-2, 48 h, read-out: Activity
[14] = test system: SF-295; experiment: Cytotoxicity against human SF295 cells assessed as cell growth at 0.01 uM after 48 hrs by sulforhodamine B assay; settings: SF-295, 48 h, read-out: Activity
[15] = test system: A498; experiment: Cytotoxicity against human A498 cells assessed as cell growth at 0.01 uM after 48 hrs by sulforhodamine B assay; settings: A498, 48 h, read-out: Activity; in short: as §1
[16] = test system: NCI-H322M; experiment: Cytotoxicity against human NCI-H322M cells assessed as cell growth at 0.001 uM after 48 hrs by sulforhodamine B assay; settings: read-out: Activity
[17] = test system: HCT-15; experiment: Cytotoxicity against human HCT15 cells assessed as cell growth at 0.001 uM after 48 hrs by sulforhodamine B assay; settings: HCT-15, 48 h, read-out: Activity
[18] = test system: Malme-3M; experiment: Cytotoxicity against human MALME-3M cells assessed as cell growth at 0.001 uM after 48 hrs by sulforhodamine B assay; settings: read-out: Activity
[19] = test system: SK-OV-3; experiment: Cytotoxicity against human SKOV3 cells assessed as cell growth at 0.001 uM after 48 hrs by sulforhodamine B assay; settings: SK-OV-3, 48 h, read-out: Activity
[20] = test system: EKVX; experiment: Growth inhibition of human EKVX cells after 48 hrs by sulforhodamine B assay; settings: for CC50: read-out: LC50 (the source's name)
In short: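 NCI five-dose SRB assay in RPMI 1640 with 5% FBS and 2 mM L-glutamine. Cells were preincubated 24 h, then exposed 48 h at 37 °C to five concentrations (10-fold or half-log serial dilutions from DMSO stocks). TCA fixation, SRB staining, and absorbance at 515 nm followed. IC50 was taken where [(Ti−Tz)/(C−Tz)]×100 = 50, with Tz as time-zero cell density.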

[21] = test system: SK-MEL-5; experiment: Growth inhibition of human SK-MEL-5 cells after 48 hrs by sulforhodamine B assay; settings: SK-MEL-5, 48 h; for CC50: read-out: LC50 (the source's name)
In short: (§3)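 NCI 60-cell screen, five-dose mode. Cells grown in RPMI 1640 with 5% FBS and 2 mM L-glutamine and plated at 5000-40,000 cells/well according to doubling time. After 24 h preincubation, a Tz plate was TCA-fixed. Five concentrations (10-fold or 1/2 log dilutions) were applied for 48 h at 37 °C. SRB staining read at 515 nm. IC50 taken from [(Ti-Tz)/(C-Tz)]×100 = 50.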

[22] = test system: UACC-257; experiment: Growth inhibition of human UACC257 cells after 48 hrs by sulforhodamine B assay; settings: UACC-257, 48 h; for CC50: read-out: LC50 (the source's name); in short: as §3
[23] = test system: NCI-H322M; experiment: Cytotoxicity against human NCI-H322M cells assessed as cell growth at 100 nM after 48 hrs by sulforhodamine B assay; settings: read-out: Activity
[24] = test system: PC-3; experiment: Growth inhibition of human PC3 cells after 48 hrs by sulforhodamine B assay; settings: PC-3, 48 h; in short: as §3
[25] = test system: HT-29; experiment: Cytotoxicity against human HT-29 cells assessed as cell growth at 10 uM; settings: read-out: Activity
In short: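 Single-dose NCI-60 screen at 10 µM. Cells were grown in RPMI 1640 with 5% FBS and 2 mM L-glutamine, then treated for 48 h at 37 °C. Protein was measured by SRB staining with absorbance at 515 nm. Percentage growth was recorded, and inhibition percentage was calculated as 100 minus growth percentage.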

[26] = test system: SR; experiment: Cytotoxicity against human SR cells assessed as cell growth at 10 uM after 48 hrs by sulforhodamine B assay; settings: read-out: Activity
[27] = test system: U-251; experiment: Cytotoxicity against human U251 cells assessed as cell growth at 10 uM after 48 hrs by sulforhodamine B assay; settings: U-251, 48 h, read-out: Activity
[28] = test system: IGROV-1; experiment: Cytotoxicity against human IGROV1 cells assessed as cell growth at 10 uM after 48 hrs by sulforhodamine B assay; settings: IGROV-1, 48 h, read-out: Activity

Compound | growth at 0.1 µM [1] | growth at 0.1 µM [2] | growth at 0.001 µM [3] | growth at 0.001 µM [4] | growth at 0.1 µM [5] | growth at 10 µM [6] | growth at 10 µM [7] | growth at 10 µM [8] | growth at 1 µM [9] | growth at 1 µM [10] | growth at 1 µM [11] | growth at 1 µM [12] | growth at 1 µM [13] | growth at 0.01 µM [14] | growth at 0.01 µM [15] | growth at 0.001 µM [16] | growth at 0.001 µM [17] | growth at 0.001 µM [18] | growth at 0.001 µM [19] | GI50 [20] | other results
COc1cc(C)cc(-c2c(-c3ccnc(-c4ccc(C(C)=O)cc4)c3)cnn2CC#N)c1 | 63% | 92% | 96% | 92% | 86% | 58.8% | 80.2% | 54.8% | -27% | 7% | -45% | 4% | 34% | 98% | 77% | 102% | 94% | 105% | 86% | 5.8 µM | TGI [20]: > 100 µM; CC50 [20]: > 100 µM; GI50 [21]: 1.94 µM; TGI [21]: 4.96 µM; CC50 [21]: > 100 µM; GI50 [22]: 5.24 µM; TGI [22]: > 100 µM; CC50 [22]: > 100 µM; growth at 0.1 µM [23]: 100%; GI50 [24]: 3.59 µM; LC50 (concentration giving 50% net cell kill) [24]: > 100 µM; TGI [24]: > 100 µM; growth at 10 µM [25]: 15.2%; growth at 10 µM [26]: 28%; growth at 10 µM [27]: 13%; growth at 10 µM [28]: 14%
COc1cc(C)cc(-c2nn(CC#N)cc2-c2ccc(-c3cccc(C(C)=O)c3)nc2)c1 | 11% | 66% | 99% | 83% | 69% | 25.4% | 31.7% | -51% | 1% | 4% | -39% | 6% | 22% | 98% | 60% | 94% | 95% | 97% | 86% | 3.98 µM | TGI [20]: 50.7 µM; CC50 [20]: > 100 µM; GI50 [21]: 1.54 µM; TGI [21]: 6.79 µM; CC50 [21]: 39.8 µM; GI50 [22]: 3.61 µM; TGI [22]: > 100 µM; CC50 [22]: > 100 µM; growth at 0.1 µM [23]: 95%; GI50 [24]: 3.45 µM; LC50 (concentration giving 50% net cell kill) [24]: > 100 µM; TGI [24]: > 100 µM; growth at 10 µM [25]: 3.66%; growth at 10 µM [26]: 28%; growth at 10 µM [27]: -37%; growth at 10 µM [28]: -40%
Cc1cc(O)cc(-c2nn(CC#N)cc2-c2ccnc(-c3ccc(Oc4ccccc4)cc3)c2)c1 | 89% | 93% | 96% | 91% | 75% | 16.6% | 49.8% | 24.6% | -100% | -65% | 13% | -97% | 6% | 94% | 78% | 94% | 94% | 88% | 79% | 2.16 µM | TGI [20]: 8.95 µM; CC50 [20]: > 100 µM; GI50 [21]: 2.93 µM; TGI [21]: 9.9 µM; CC50 [21]: 31.5 µM; GI50 [22]: 2.38 µM; TGI [22]: 8.38 µM; CC50 [22]: 31.7 µM; growth at 0.1 µM [23]: 95%; GI50 [24]: 2.15 µM; LC50 (concentration giving 50% net cell kill) [24]: 62 µM; TGI [24]: 7.37 µM; growth at 10 µM [25]: 0.27%; growth at 10 µM [26]: -12%; growth at 10 µM [27]: -98%; growth at 10 µM [28]: -74%
